Experimental data of several laboratories.
PIK3CA E542K: Phosphatidylinositol 4,5-bisphosphate 3-kinase catalytic subunit alpha isoform (PIK3CA, Homo sapiens, UniProt P42336, E542K)
PIK3CA E545A: Phosphatidylinositol 4,5-bisphosphate 3-kinase catalytic subunit alpha isoform (PIK3CA, Homo sapiens, UniProt P42336, E545A)
PIK3CA I800L: Phosphatidylinositol 4,5-bisphosphate 3-kinase catalytic subunit alpha isoform (PIK3CA, Homo sapiens, UniProt P42336, I800L)
PIK3CA H1047Y: Phosphatidylinositol 4,5-bisphosphate 3-kinase catalytic subunit alpha isoform (PIK3CA, Homo sapiens, UniProt P42336, H1047Y)
PIK3CA Q546K: Phosphatidylinositol 4,5-bisphosphate 3-kinase catalytic subunit alpha isoform (PIK3CA, Homo sapiens, UniProt P42336, Q546K)

| Structure (SMILES) | target | test | setting | remaining binding |
| --- | --- | --- | --- | --- |
| O=C(NCCCN1CCOCC1)c1ccc(Nc2ncc(Cl)c(-c3ccc(Cl)s3)n2)cc1 | PIK3CA E542K | binding, competition with immobilised ligand | 1 µM | 100% |
| Cc1nc(Cc2cccc(C(F)(F)F)c2)sc1-c1ccc(C(N)=O)nc1 | PIK3CA E545A | cell-free assay, competition with immobilised ligand | 1 µM | 100% |
| N[C@H]1CCN(c2nccc(-c3cnn4ncccc34)n2)C1 | PIK3CA E542K | binding | 1 µM | 83% |
| c1cncc(-c2cccc(Nc3nccc(NC4CCCCC4)n3)c2)c1 | PIK3CA I800L | binding, competition with immobilised ligand | 10 µM | 77% |
| c1cnn2ncc(-c3ccnc(N4CCC45COC5)n3)c2c1 | Phosphatidylinositol 4,5-bisphosphate 3-kinase catalytic subunit alpha isoform (PIK3CA, Homo sapiens, UniProt P42336, M1043I) | binding | 1 µM | 67% |
| COc1cnc(Nc2cccc(S(N)(=O)=O)c2)nc1N1CCN(c2ccccc2)CC1 | PIK3CA H1047Y | binding, competition with immobilised ligand | 1 µM | 74% |
| CN(C)C(=O)Cn1cc(-c2nc([C@@](C)(c3ccc(-c4cnc(N)nc4)cc3)C3CC3)no2)cn1 | PIK3CA E542K | cell-free assay, competition with immobilised ligand | 1 µM | 79% |
| O=C(NCCCN1CCOCC1)c1ccc(Nc2nccc(-c3cc4ccccc4s3)n2)cc1 | PIK3CA E545A | binding, competition with immobilised ligand | 1 µM | 84% |
| COc1cccc(CNC(=O)c2nc3scc(COCc4ccc(C(=O)O)cc4)c3c(=O)[nH]2)c1 | PIK3CA I800L | cell-free assay, competition with immobilised ligand | 1 µM | 77.2% |
| C[C@@H](c1ccc(-n2cnc3c(N)ncnc32)cc1)N1CCc2nn(C)c(Cc3ccccc3)c2C1=O | PIK3CA Q546K | binding, competition with immobilised ligand | 0.1 µM | 77% |
| FC(F)(F)c1ccc2c(c1)nc(-c1cccnc1)n2C1CC1 | PIK3CA Q546K | cell-free assay, competition with immobilised ligand | 1 µM | 99% |
| C=CC(=O)N1CCC(C(=O)NCC(=O)N2CCN(c3nc(-c4cnc(N)nc4C(F)F)nc(N4CCOCC4)n3)CC2)CC1 | PIK3CA H1047Y | binding, competition with immobilised ligand | 1 µM | 5.9% |
| NS(=O)(=O)c1cc(NC(=O)C2(c3ccccc3Cl)CC2)ccc1Oc1cccc(Cl)c1 | PIK3CA I800L | cell-free assay, competition with immobilised ligand | 1 µM | 100% |
| CN(c1nccc(-c2cnn3ncccc23)n1)C1CC1 | PIK3CA I800L | binding | 1 µM | 100% |
| Cc1cc(C)c(-n2ccn3nc(-c4cccnc4)cc23)cc1NC(=O)c1cc(C#N)cc(S(F)(F)(F)(F)F)c1 | PIK3CA H1047Y | cell-free assay, competition with immobilised ligand | 0.1 µM | 76.2% |
| CN(C)c1ncc(F)c(-c2cnn3ncccc23)n1 | Phosphatidylinositol 4,5-bisphosphate 3-kinase catalytic subunit alpha isoform (PIK3CA, Homo sapiens, UniProt P42336) | binding | 1 µM | 77% |
| O=c1nc(-c2ccccn2)sc2ccccc12 | PIK3CA H1047Y | cell-free assay, competition with immobilised ligand | 1 µM | 94% |
| Cc1cnn2ncc(-c3ccnc(N(C)C)n3)c2c1 | PIK3CA I800L | binding | 1 µM | 100% |
| O=C(c1ccc(Nc2ncc(Cl)c(-c3ccc(Cl)s3)n2)cc1)N1CCC(N2CCCC2)CC1 | Phosphatidylinositol 4,5-bisphosphate 3-kinase catalytic subunit alpha isoform (PIK3CA, Homo sapiens, UniProt P42336, C420R) | binding, competition with immobilised ligand | 1 µM | 100% |
| C[C@H]1CCN(c2nccc(-c3cnn4ncccc34)n2)C1 | PIK3CA Q546K | binding | 1 µM | 85% |
| O=C(Nc1c[nH]nc1C(=O)NC1CCNCC1)c1cc(F)cc(F)c1 | Phosphatidylinositol 4,5-bisphosphate 3-kinase catalytic subunit alpha isoform (PIK3CA, Homo sapiens, UniProt P42336, H1047L) | binding, competition with immobilised ligand | 1 µM | 87% |
